Rows were chosen to be rich in hits. Some 1.6% of all compounds tested hit in one or more screens of this group.
PPC-1+TRAIL kill – compounds killing PPC-1 cancer cells with TRAIL present, primary screen, TRAIL potentiator project, ATPLite luminescence, uHTS | cell killing (% activity), % at 4 µM or 5 µM | 220,000 tested, 0.41% active | PPC-1 cells + TRAIL, ATPLite viability luminescence;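 active means cell killing above 50% in the first pass at 4 µM, then a duplicate retest at 5 µM averaging 50% or more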;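 further: plate controls were cells with TRAIL plus DMSO for no effect and medium-only wells lacking cells for full effect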
FLuc act counter – FLuc activators, initial screening, artefact control for FLuc-dependent activation tests, biochemical, ATPlite luminescence; AID 1027, 2008; activation factor at 10 µM; ATPlite luciferase biochemical, 10 min; 0 = ATP-free wells, 1 = DMSO control; 200,000 tested, under 10 active; Luciferin 4-monooxygenase (Photinus pyralis), P08659;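 active means luciferase activation factor, scaled between plate controls, of at least 2 with compound at 10 µM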
Target sequence (P08659 whole entry, looked up): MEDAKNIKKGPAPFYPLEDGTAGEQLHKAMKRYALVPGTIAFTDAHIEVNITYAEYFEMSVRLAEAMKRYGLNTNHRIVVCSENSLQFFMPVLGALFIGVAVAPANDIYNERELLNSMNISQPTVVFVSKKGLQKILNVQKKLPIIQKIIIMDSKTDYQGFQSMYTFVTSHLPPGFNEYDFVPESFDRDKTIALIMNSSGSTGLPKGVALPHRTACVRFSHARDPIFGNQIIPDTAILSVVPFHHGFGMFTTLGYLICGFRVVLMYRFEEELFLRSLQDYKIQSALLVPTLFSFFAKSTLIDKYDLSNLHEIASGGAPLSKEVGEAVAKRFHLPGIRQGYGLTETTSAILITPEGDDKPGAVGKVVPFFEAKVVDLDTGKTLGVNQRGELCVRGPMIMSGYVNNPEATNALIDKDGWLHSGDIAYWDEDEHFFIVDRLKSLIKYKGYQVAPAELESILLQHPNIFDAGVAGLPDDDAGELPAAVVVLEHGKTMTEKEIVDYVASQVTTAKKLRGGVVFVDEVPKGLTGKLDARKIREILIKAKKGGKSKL
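Assay system: Luciferase/luciferin reagent mix; Medium: PBS as buffer for the ATP substrate; Dosing: test compounds dosed from 2 mM stocks in 100% DMSO; Times: 10 min, room temperature; Signal: luminescence from luciferase reaction; Read-out: luciferase activation; Controls: No-ATP low control, compound-free enzyme-plus-ATP high control.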
TRAIL sens C8 – viability loss with TRAIL in NB7+C8 cells, primary screen, TRAIL sensitizer project, cell-based, ATPlite luminescence | inhibition (viability loss, TRAIL sensitization), % at 10 µM | 360,000 tested, 1% active;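 active means compounds causing at least 50% loss of cell viability in the single-dose screen, relative to plate controls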
FLuc inhib CS – firefly luciferase enzyme inhibitors, primary screen, artefact control for luciferase-based inhibitor screens, biochemical, luminescence, ATPLite; AID 1006, 2008; Luciferin 4-monooxygenase (Photinus pyralis), P08659; 200,000 tested, 1.5% active; 10 min; inhibition, % at 10 µM;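 active means inhibition above about 50% when tested at 10 µM, limit read from the data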
An asterisk follows results filed as active; nt = not tested or not shown.

SMILES	PPC-1+TRAIL kill	FLuc act counter	TRAIL sens C8	FLuc inhib CS
COc1ccc(NC(=O)C2(C)Cc3c(-c4ccc5c(c4)OCO5)ccnc3O2)cn1 (configuration not stated)	nt	nt	12	nt
O=C(Nc1ccc(OCC(=O)N2CCOCC2)cc1)c1ccccc1Cl	nt	nt	83*	nt
N#Cc1c(N)n(CCNC(=O)c2ccc(Cl)cc2)c2nc3ccccc3nc12	2	1	-5	-2
Nc1nc(N)c2cc(S(=O)(=O)c3cccc(C(F)(F)F)c3)ccc2n1	nt	nt	73*	nt
COc1ccc2c(=O)c(-c3ccccc3)coc2c1	33	0.3	41	70*
Cc1c(C(=O)Nc2cccc([N+](=O)[O-])c2)csc1-c1ccccc1	12	0.8	57*	19
Cc1ccc(C(=O)/C=C/Nc2ccc([N+](=O)[O-])cc2Br)cc1	28	0.6	30	39
O=C(Nc1cccc(O)c1)c1noc2c1CCCCC2	-2	0.1	60*	86*
N/C(=N\OC(=O)COc1ccc(Br)cc1Cl)c1ccccn1	38	0.6	66*	39
COc1ccccc1C(=O)Nc1nnc(-c2ccco2)s1	24	0.5	26	51*
CCN(CC)S(=O)(=O)c1ccc(NC(=O)COC(=O)c2cc(S(=O)(=O)Nc3ccc(OC)cc3)ccc2O)cc1	-14	1	2	1
COc1ccccc1NC(=O)c1ccc(Cl)c(S(=O)(=O)N2CCOCC2)c1	-3	1	-4	-5
O=C(Nc1ccc(Cl)c(S(=O)(=O)N2CCOCC2)c1)c1cn2ccccc2n1	4	1.1	15	-5
COc1ccc(C(=O)Nc2nnc(SCC(=O)NC3CC3)s2)cc1	nt	nt	78*	nt
Cc1ccc2nc(-c3cccc(N)c3)[nH]c2c1	43	0.1	68*	88*
CC(=O)NC(Cc1c[nH]c2ccccc12)C(=O)OCC(=O)N1CCN(S(=O)(=O)c2ccc(Cl)cc2)CC1 (configuration not stated)	nt	nt	-19	nt
CCN(CC)c1ccc(/C=N/O)cc1	7	0.8	5	18
CC(C)c1ccc(S(=O)(=O)c2ccc(NN)cc2)cc1	6	1.1	-2	-6
CC(C)NC(=O)C(=O)c1cn(C)c2ccccc12	2	1	-16	-1
Nc1nn(-c2ccccc2)c(N)c1N=Nc1ccc2c(c1)OCO2	12	0.5	20	51*
Cc1ccc(C(=O)COC(=O)c2cc(=O)[nH]c3ccccc23)cc1C	6	0.4	13	55*
CCC(=O)Nc1cccc(-c2nc3ccccc3o2)c1	-2	1	21	0
CC(Sc1nc(=O)cc(N)n1CCc1ccccc1)C(=O)NCc1ccccc1 (configuration not stated)	23	1	-3	0
COc1ccc(C(C(=O)NC2CCCCC2)N(C(=O)CCl)c2ccc(Cl)cc2)cc1 (configuration not stated)	62*	1.1	96*	-11
CCn1cc(C(=O)NCC(OC)OC)c(=O)c2cc(S(=O)(=O)N3CCC(C)CC3)ccc21	nt	nt	65*	nt
SMILES	PPC-1+TRAIL kill	FLuc act counter	TRAIL sens C8	FLuc inhib CS
O=C(N/N=C/c1ccncc1)c1cccc(NC(=O)c2ccc(Cl)cc2)c1	9	1	-8	0
COc1ccc(-c2cc3c(=O)n(CC(=O)N4CCCCC4)ncn3n2)cc1	nt	nt	16	nt
COc1ccccc1C(=O)NNC(=O)c1cccc(O)c1	nt	nt	50*	nt
CCOC(=O)c1c(C)nc2c3ccccc3ccn12	25	0.5	50*	54*
COc1cccc(C=Cc2nccc3ccccc23)c1OC	nt	nt	61*	nt
Cc1ccc(-c2nc3ncccn3c2Nc2ccc3c(c2)OCCO3)cc1	20	1.1	-9	-9
Cc1ccnc(NC(=O)c2ccc(N3C(=O)CCC3=O)cc2)c1	16	0.2	26	79*
CCOC(=O)c1sc(NC(=O)c2sccc2C)cc1C	35	0.5	34	46
CN(C)c1cccc(NC(=O)c2cccc3ccccc23)c1	nt	nt	12	nt
COC(=O)C[C@H]1CC[C@H](NC(=O)Cc2ccccc2)[C@@H](CO)O1	nt	nt	-23	nt
Cc1ccc(C(=O)NCCn2c(N)c(C#N)c3nc4ccccc4nc32)cc1	73*	1.1	-8	-8
O=C(O)c1cccc(COc2ccccc2Cl)c1	25	0.4	34	63*
O=C(/C=C/c1ccc2c(c1)OCO2)Nc1nc(-c2ccc(F)cc2F)cs1	18	1	nt	-1
CCOC(=O)c1cc2c(=Cc3ccc(N(C)C)cc3)c3ccccc3n2[n+]1C	nt	nt	53*	nt
Clc1ccccc1-c1nnc(-c2cccs2)o1	28	0.4	31	57*
O=C(NCC(O)COc1ccc([N+](=O)[O-])cc1)c1ccccc1 (configuration not stated)	11	nt	-9	nt
CC(C)(C)OC(=O)NCc1ccc(NC(=O)c2nc[nH]c2C(=O)NCCCCCCNC(=O)c2[nH]cnc2C(=O)Nc2ccc(CNC(=O)OC(C)(C)C)cc2)cc1	nt	nt	36	nt
Cc1cc2ccccc2c(=O)n1CC(=O)NCCC1=CCCCC1	21	0.4	-1	60*
O=C(Nc1cccc(C(F)(F)F)c1)c1n[nH]c(Cn2cncn2)n1	18	1.1	-4	-7
Cc1cccc(C(=O)OCC(=O)Nc2ccc(N3CCCCC3)cc2)c1O	-15	1	6	2
O=C(/C=C/c1cccc(F)c1)N1CCc2ccccc21	43	0.4	64*	62*
CCCC(=O)N1CCN(c2ccc(NC(=O)c3cc4ccccc4o3)cc2Cl)CC1	30	1	54*	-3
CC(C)(C)OC(=O)[C@H](Cc1ccccc1)NC(=O)c1[nH]cnc1C(=O)Nc1ccccc1F	nt	nt	62*	nt
CCN(CC)c1ccc(N=Nc2ncn[nH]2)cc1	47	0.2	48	82*
COc1cccc(C(=O)COC(=O)C(C)N2C(=O)c3ccccc3C2=O)c1 (configuration not stated)	8	1	-11	-4
CCCc1cc(=O)[nH]c(SCC(=O)N2CCCc3ccccc32)n1	-3	0.3	21	72*
COc1ccc2c(c1)OC[C@H]1[C@H]2N2C(=O)c3ccc(F)cc3NC(=O)[C@@]2(C)[C@H]1c1ccccc1	nt	nt	13	nt
CCOC(=O)c1sc(-c2ccccc2)nc1C	20	0.9	3	9
CCc1ccc(-c2cc(C(=O)O)c3ccccc3n2)s1	nt	nt	68*	nt
CC(=O)c1sc(NC(=O)C2COc3ccccc3O2)nc1C (configuration not stated)	nt	0.4	-11	60*
